Laboratory results reported in ChEMBL document CHEMBL3826876, “Toward the Development of Specific G-Quadruplex Binders: Synthesis, Biophysical, and Biological Studies of New Hydrazone Derivatives” (J Med Chem, 2016).
Active and inactive are the calls of the source. The calls are words filed in the database; no cut-off is given here.

Experiments:
[1] = Effect on synthetic c-MYC G-quadruplex DNA topology at 4 mol equiv by circular dichroism spectroscopic analysis
Procedure, shortened: (§1)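 CD spectra at 20 °C, 230-360 nm, 3 scans averaged, baseline subtracted; 10 µM G4 or 15 µM duplex in potassium- or lithium-phosphate pH 7.0 buffers with 100 mM KCl (c-kit2, c-myc: 5 mM potassium phosphate, 20 mM KCl); ligand 4 molar equiv added to folded DNA from 6 mM DMSO stock.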

[2] = Binding affinity to synthetic telomere 26 G-quadruplex DNA assessed as change in melting temperature at 4 mol equiv in presence of 100 mM KCl buffer by circular dichroism spectroscopic analysis
Procedure, shortened: (§2)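 CD melting, 20-100 °C at 1 °C/min, signal at 264 (parallel), 290 (antiparallel) or 280 nm (duplex). G4 DNA 10 µM or duplex 15 µM, folded by heating at 90 °C 5 min and slow cooling, in 10 mM potassium phosphate (c-kit1, Tel23, Tel26) or lithium phosphate (Tel23-p, ds12) pH 7.0 with 100 mM KCl. Ligand 4 equiv; Tm by curve fit, ΔTm vs DNA alone; duplicate average.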

[3] = Effect on synthetic telomere 23 parallel G-quadruplex DNA topology at 4 mol equiv by circular dichroism spectroscopic analysis; procedure, shortened: as §1
[4] = Induction of parallel G-quadruplex formation in synthetic unfolded c-KIT2 DNA assessed as increase in molar ellipticity after 10 mins in absence of metal cation by circular dichroism titration method
Procedure, shortened: (§3)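 CD titration without metal ions: unfolded oligonucleotide 12-15 µM in 50 mM Tris; ligand added in 0.5 equiv steps, spectrum recorded 10 min after each addition at 20 °C, 230-360 nm, 3 scans averaged.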

U2OS [5] = assay: Stabilization of nuclear G-quadruplex DNA in human U2OS cells at 0.2 to 1 uM after 24 hrs by DAPI staining based immunofluorescence assay; assay type: cell-based
Procedure, shortened: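 U2OS seeded at 100000 cells/ml, treated 24 h after seeding for 24 h; fixed methanol:acetic acid 3:1, 0.1% Triton X-100, 2% milk block. Stained with in-house His-purified BG4, anti-FLAG, Alexa 488 anti-rabbit; nuclei DAPI. Per-cell signal as corrected total cell fluorescence; Student's t test.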

[6] = Binding affinity to synthetic c-KIT1 G-quadruplex DNA assessed as change in melting temperature at 4 mol equiv in presence of 100 mM KCl buffer by circular dichroism spectroscopic analysis; procedure, shortened: as §2
U2OS [7] = assay: Cytotoxicity against human U2OS cells assessed as cell killing after 1 hr by MTT assay; assay type: functional, cell-based
Procedure, shortened: (§4)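 U2OS and HCT116 in DMEM with 10% FBS, 1% L-glutamine, seeded at 40000 cells/ml; 24 h later exposed for 1 h or 24 h, then drug-free medium 1-2 days. MTT 1 h at 37 °C, DMSO solubilisation, absorbance 595 nm. IC50 by linear regression; two independent experiments in triplicate, mean ± SE.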

[8] = Binding affinity to synthetic telomere 23 parallel G-quadruplex DNA assessed as change in melting temperature at 4 mol equiv in presence of 100 mM KCl buffer by circular dichroism spectroscopic analysis; procedure, shortened: as §2
[9] = Cytotoxicity against human HCT116 cells assessed as cell killing after 1 hr by MTT assay; assay type: functional, cell-based; conditions: HCT-116, 1 h; procedure, shortened: as §4
[10] = Effect on synthetic self-complementary DNA 12-mer duplex topology at 4 mol equiv in presence of K+ ions by circular dichroism spectroscopic analysis; procedure, shortened: as §1
[11] = Effect on synthetic c-KIT1 G-quadruplex DNA topology at 4 mol equiv by circular dichroism spectroscopic analysis; procedure, shortened: as §1
U2OS [12] = assay: Cytotoxicity against human U2OS cells assessed as cell killing after 24 hrs by MTT assay; assay type: functional, cell-based; procedure, shortened: as §4
[13] = Induction of G-quadruplex formation in synthetic unfolded telomere 23 DNA assessed as increase in molar ellipticity after 10 mins in absence of metal cation by circular dichroism titration method; procedure, shortened: as §3
[14] = Binding affinity to 5' and 3'-terminal G-tetrads of synthetic MYC22 G14T/G23T double mutant G-quadruplex DNA in presence of 70 mM KCl solution by NMR spectroscopic analysis
Procedure, shortened: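 1H NMR titration at 25 °C, 700 MHz, water-suppressed 1D spectra; DNA 0.2-0.5 mM strand in H2O/D2O 9:1. Myc22 in 25 mM KH2PO4, 70 mM KCl, 0.2 mM EDTA, pH 7.0; c-kit2 T12/T21 in 5 mM KH2PO4, 20 mM KCl, 0.2 mM EDTA, pH 6.8. Ligand in DMSO-d6 added stepwise into the tube; imino proton shifts followed.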

[15] = Cytotoxicity against human HCT116 cells assessed as cell killing after 24 hrs by MTT assay; assay type: functional, cell-based; conditions: HCT-116, 24 h; procedure, shortened: as §4
[16] = Binding affinity to synthetic c-MYC G-quadruplex DNA assessed as change in melting temperature at 4 mol equiv in presence of 20 mM KCl buffer by circular dichroism spectroscopic analysis
[17] = Binding affinity to synthetic self-complementary DNA 12-mer duplex assessed as change in melting temperature at 4 mol equiv in presence of 100 mM KCl buffer by circular dichroism spectroscopic analysis; procedure, shortened: as §2
U2OS [18] = assay: Cytotoxicity against human U2OS cells assessed as cell death after 24 hrs by FACS analysis; assay type: cell-based
[19] = Ratio of IC50 for human U2OS cells to stabilization of nuclear G-quadruplex DNA in human U2OS cells
U2OS [20] = assay: Cytotoxicity against human U2OS cells assessed as cell death after 24 hrs by microscopic analysis; assay type: cell-based
[21] = Binding affinity to synthetic c-KIT2 G-quadruplex DNA assessed as increase in thermal stability in presence of 20 mM KCl buffer by circular dichroism spectroscopic analysis
Procedure, shortened: (§5)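 CD melting in 5 mM potassium phosphate, 20 mM KCl, 10 µM folded G4, heated 20-100 °C at 1 °C/min; ligand:DNA ratios 1:1, 2:1 and 4:1 compared; Tm from curve fit.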

[22] = Induction of parallel G-quadruplex formation in synthetic unfolded c-KIT1 DNA assessed as increase in molar ellipticity after 10 mins by in absence of metal cation circular dichroism titration method; procedure, shortened: as §3
[23] = Binding affinity to human 5'-FAM/3'-TAMRA labeled telomere 21 parallel G-quadruplex DNA (unknown origin) assessed as change in melting temperature at 4:1 ligand:DNA ratio in presence of 100 mM KCl buffer by FRET assay
Procedure, shortened: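 FRET melting of FAM/TAMRA-labelled G4 oligos (400 nM, annealed 85 °C 10 min) with ligand at 4 equiv, same buffers as CD (20 mM KCl for c-kit2 and c-myc; 100 mM KCl for telomeric parallel form, annealed at high concentration). Excitation 450-495 nm, emission 515-545 nm, read every 0.5 °C over 30-100 °C; ΔTm by curve fit; duplicate runs averaged.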

[24] = Binding affinity to synthetic c-MYC G-quadruplex DNA assessed as increase in thermal stability at 1:1 to 2:1 ligand:DNA ratio in presence of 20 mM KCl buffer by circular dichroism spectroscopic analysis; procedure, shortened: as §5
[25] = Effect on synthetic telomere 26 G-quadruplex DNA topology at 4 mol equiv by circular dichroism spectroscopic analysis; procedure, shortened: as §1

Question: Which Activity [1] does the source give for `Br.O=Cc1c(-c2ccccc2)nc2n1ccc1nc(-c3ccccc3)c(/C=N/NC3=NCCN3)n12` here?
Answer: inactive

Question: What about the ΔTm [2] of the same compound?
Answer: -3 °C

Question: And the Activity [3]?
Answer: inactive

Question: And the Activity [4]?
Answer: inactive

Question: And the Activity (U2OS [5])?
Answer: Active

Question: What about the ΔTm [6] of the same compound?
Answer: 2.7 °C

Question: And the IC50 (U2OS [7])?
Answer: 5.73 µM

Question: And the ΔTm [8]?
Answer: 9.1 °C

Question: What about the IC50 [9] of the same compound?
Answer: 4.18 µM

Question: And the Activity [10]?
Answer: inactive

Question: What about the Activity [11] of the same compound?
Answer: inactive

Question: And the IC50 (U2OS [12])?
Answer: 845 nM

Question: And the Activity [13]?
Answer: inactive

Question: And the Activity [14]?
Answer: Active

Question: And the IC50 [15]?
Answer: 407 nM

Question: What about the ΔTm [16] of the same compound?
Answer: > 20 °C

Question: What about the ΔTm [17] of the same compound?
Answer: -0.8 °C

Question: And the Activity (U2OS [18])?
Answer: Non-toxic

Question: What about the Ratio [19] of the same compound?
Answer: 4

Question: And the Activity (U2OS [20])?
Answer: Non-toxic

Question: And the Activity [21]?
Answer: Dose-dependent effect

Question: And the Activity [22]?
Answer: inactive

Question: What about the ΔTm [23] of the same compound?
Answer: 7 °C

Question: And the Activity [24]?
Answer: Active

Question: What about the Activity [25] of the same compound?
Answer: inactive
